This note sets out measurements from ChEMBL document CHEMBL2034971, “Appraisal of GABA and PABA as linker: design and synthesis of novel benzamide based histone deacetylase inhibitors” (Eur J Med Chem, 2012).

The IC50 is the concentration that inhibits the measured activity by half. High values mean weaker potency, low ones greater potency. As a reminder, the inhibition in vivo is the percentage by which the read-out fell short of the control. The GI50 is the concentration at which growth is held to half of that of the control. Read a high GI50 as less potent growth inhibition. The TGI is the concentration at which net growth stops. Read a low TGI as more potent growth arrest.

In assay [1] the target is Histone deacetylase 1 (Homo sapiens, UniProt Q13547). The experiment in a line: Inhibition of HDAC1 using Fluor de Lys as substrate by fluorescence analysis.
Assay [2] can be described thus: Antitumor activity against mouse EAC cells allografted in Swiss albino mouse assessed as decrease in tumor weight at 0.2 mmol/kg, ip administered from day 1 to day 7 every 24 hrs. The assay is classed as functional. The note with it: Ehrlich. The procedure, abridged: (§1)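 EAC cells kept by intraperitoneal passage in Swiss albino mice (18-20 g, 10 weeks) every 10 days; 9-day-old cells in isotonic saline adjusted to 10×10^6 cells/mL, 0.1 mL per 10 g injected ip on day 0. Seven daily ip doses in PBS pH 7.2 (0.1 mL/10 g), days 1-7; vehicle control. Day 8 sacrifice after 6 h fast.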

Assay [3] concerns HCT-116. The assay is described as follows: Growth inhibition of human HCT116 cells after 2 days by MTT assay. The assay is classed as functional. The note with it: HCT-116, 48 h; for CC50: read-out: LC50 (the source's name). A general note: Tetrazolium assays rely on reduction of a dye to a coloured formazan, in cell work by metabolically active cells.
Assay [4] concerns U-251. The assay is described as follows: Growth inhibition of human U251 cells after 2 days by MTT assay. The assay is classed as functional. The note with it: U-251, 48 h.
Assay [5] can be described thus: Antitumor activity against mouse EAC cells allografted in Swiss albino mouse assessed as decrease in tumor cell at 0.2 mmol/kg, ip administered from day 1 to day 7 every 24 hrs. In kind it is functional. The note with it: Ehrlich. The method, boiled down: as §1
In assay [6] the target is T1, NAD-dependent protein deacetylase sirtuin-1 (Homo sapiens, UniProt Q96EB6).
T1 sequence (Q96EB6 whole entry): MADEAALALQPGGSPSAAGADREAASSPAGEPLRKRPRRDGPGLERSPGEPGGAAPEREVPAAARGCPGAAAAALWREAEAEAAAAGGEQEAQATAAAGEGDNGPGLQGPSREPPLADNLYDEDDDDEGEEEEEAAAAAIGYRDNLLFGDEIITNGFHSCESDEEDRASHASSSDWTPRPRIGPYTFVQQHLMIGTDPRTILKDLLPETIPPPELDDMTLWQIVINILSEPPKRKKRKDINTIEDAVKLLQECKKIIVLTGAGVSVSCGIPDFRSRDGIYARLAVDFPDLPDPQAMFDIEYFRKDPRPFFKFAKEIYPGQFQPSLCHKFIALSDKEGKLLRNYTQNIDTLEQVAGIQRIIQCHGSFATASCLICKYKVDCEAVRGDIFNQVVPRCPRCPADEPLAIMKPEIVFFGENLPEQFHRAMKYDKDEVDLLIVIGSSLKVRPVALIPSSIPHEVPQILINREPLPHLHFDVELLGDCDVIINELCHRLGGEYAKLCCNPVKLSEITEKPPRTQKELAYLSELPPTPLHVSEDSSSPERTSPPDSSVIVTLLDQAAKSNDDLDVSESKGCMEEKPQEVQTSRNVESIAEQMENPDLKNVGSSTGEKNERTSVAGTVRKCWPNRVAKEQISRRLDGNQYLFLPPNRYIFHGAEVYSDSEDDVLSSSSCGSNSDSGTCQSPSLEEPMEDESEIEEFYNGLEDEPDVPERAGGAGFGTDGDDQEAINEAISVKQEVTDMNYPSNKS
The assay is described as follows: Inhibition of SIRT1.

Assay [7] in a line: Antitumor activity against mouse EAC cells allografted in Swiss albino mouse assessed as decrease in tumor cell at 1 mg/kg, ip administered from day 1 to day 7 every 24 hrs. In kind it is functional. The note with it: Ehrlich, route intraperitoneal. The method, boiled down: as §1
The nature of assay [8]: Antitumor activity against mouse EAC cells allografted in Swiss albino mouse assessed as decrease in tumor weight at 1 mg/kg, ip administered from day 1 to day 7 every 24 hrs. In kind it is functional. As to conditions: Ehrlich, route intraperitoneal. The procedure, abridged:
as §1

Chain of Histone deacetylase 1 (Q13547 whole entry): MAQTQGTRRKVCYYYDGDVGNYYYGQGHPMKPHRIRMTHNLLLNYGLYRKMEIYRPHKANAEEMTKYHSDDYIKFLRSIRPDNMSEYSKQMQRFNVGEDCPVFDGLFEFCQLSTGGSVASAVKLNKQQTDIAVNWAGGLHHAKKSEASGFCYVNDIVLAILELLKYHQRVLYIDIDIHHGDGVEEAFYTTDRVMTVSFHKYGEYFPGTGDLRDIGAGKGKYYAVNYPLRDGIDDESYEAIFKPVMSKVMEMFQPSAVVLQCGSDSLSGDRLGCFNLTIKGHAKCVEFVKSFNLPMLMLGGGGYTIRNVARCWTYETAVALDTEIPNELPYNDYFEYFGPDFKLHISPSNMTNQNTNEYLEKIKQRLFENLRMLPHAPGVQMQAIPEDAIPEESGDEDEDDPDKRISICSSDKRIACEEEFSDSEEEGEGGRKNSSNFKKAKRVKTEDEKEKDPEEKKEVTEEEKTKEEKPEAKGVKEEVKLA

In the case of `Cc1ccc(NC(=O)CNCCCC(=O)Nc2ccccc2N)cc1`, the IC50 in assay [1] was found to be 7.5 µM. Also, the inhibition in vivo at 200 µmol/kg in assay [2] was determined as 42.8%. Moreover, in assay [3], it took 17.9 µM to inhibit growth by half (GI50), the TGI was above 100 µM and the CC50 was above 100 µM. In assay [4], this molecule registered a 50% growth inhibitory concentration (GI50) of 57 µM, an LC50 (concentration killing 50% of cells) above 100 µM and a TGI above 100 µM. For the same molecule, the inhibition in vivo at 200 µmol/kg in assay [5] came to 18.9%.
Molecule `Nc1ccccc1NC(=O)CCCNCC(=O)Nc1cc(Cl)ccc1Cl` displayed an IC50 in assay [1] of 8.9 µM. Besides, in assay [2], the inhibition in vivo at 200 µmol/kg stood at 50%. Also, in assay [3], the GI50 is 31 µM, the TGI was 78 µM and the CC50 is above 100 µM. In assay [4], this molecule yielded a GI50 of 44 µM, an LC50 (concentration killing 50% of cells) above 100 µM and a concentration for total growth inhibition (TGI) above 100 µM. In addition, the inhibition in vivo at 200 µmol/kg in assay [5] was 50.9%.
The molecule `Nc1ccccc1NC(=O)c1ccc(NCC(=O)Nc2ccccc2)cc1` gave an IC50 in assay [1] of 7.4 µM. The inhibition in vivo at 200 µmol/kg in assay [2] was found to be 18.5%. In assay [3], the GI50 amounted to 45.3 µM, the TGI is above 100 µM and the CC50 is above 100 µM. Besides, in assay [4], the GI50 amounted to 65 µM, the LC50 (concentration killing 50% of cells) was above 100 µM and the TGI is above 100 µM. In assay [5], the inhibition in vivo at 200 µmol/kg was found to be 30.5%.
Turning to `Nc1ccccc1NC(=O)c1ccc(NCC(=O)Nc2ccc(Br)cc2)cc1`, the IC50 in assay [1] was found to be 1.6 µM. The inhibition in vivo at 200 µmol/kg in assay [2] amounted to 76.3%. For the same molecule, in assay [3], the GI50 is 6.8 µM, the TGI was found to be 47.5 µM and the CC50 was above 100 µM. In assay [4], this molecule returned a GI50 of 10.8 µM, an LC50 (concentration killing 50% of cells) above 100 µM and a total growth inhibition concentration (TGI) of 45 µM. Besides, the inhibition in vivo at 200 µmol/kg in assay [5] worked out at 73.5%.
The molecule `Nc1ccccc1NC(=O)c1ccc(NCC(=O)Nc2ccccc2Cl)cc1` came in with a half-inhibitory concentration (IC50) in assay [1] of 2.9 µM. Further, in assay [2], the inhibition in vivo at 200 µmol/kg worked out at 43.3%. Moreover, in assay [3], the GI50 came to 9.5 µM, the TGI was above 100 µM and the CC50 is above 100 µM. In addition, in assay [4], halving of growth (GI50) required 24.2 µM, the LC50 (concentration killing 50% of cells) was above 100 µM and the TGI was above 100 µM. The inhibition in vivo at 200 µmol/kg in assay [5] was 31.4%.
Regarding `Nc1ccccc1NC(=O)c1ccc(NCC(=O)Nc2cccc(Cl)c2)cc1`, the IC50 in assay [1] is 2.5 µM. Moreover, in assay [2], the inhibition in vivo at 200 µmol/kg was 68.4%. In assay [3], growth was halved (GI50) at 11.5 µM, the TGI is above 100 µM and the CC50 was above 100 µM. Moreover, in assay [4], the GI50 turned out to be 15.4 µM, the LC50 (concentration killing 50% of cells) is above 100 µM and the TGI was determined as 88 µM. Further, the inhibition in vivo at 200 µmol/kg in assay [5] was determined as 51.7%.
In assay [1], `Nc1ccccc1NC(=O)c1ccc(NCC(=O)Nc2ccc(Cl)cc2)cc1` registered an IC50 of 1 µM. Further, the inhibition in vivo at 200 µmol/kg in assay [2] was determined as 79.4%. Moreover, in assay [3], halving of growth (GI50) required 4.2 µM, the TGI is 62.5 µM and the CC50 was above 100 µM. In assay [4], this molecule returned a GI50 of 9.4 µM, an LC50 (concentration killing 50% of cells) above 100 µM and a TGI of 62.5 µM. In addition, the inhibition in vivo at 200 µmol/kg in assay [5] is 73.3%.
As for `Nc1ccccc1NC(=O)c1ccc(NCC(=O)Nc2ccccc2[N+](=O)[O-])cc1`, half-maximal inhibition in assay [1] (IC50) required 2 µM. The inhibition in vivo at 200 µmol/kg in assay [2] was determined as 12.9%. In assay [3], it took 3.5 µM to inhibit growth by half (GI50), the TGI was 25 µM and the CC50 is above 100 µM. Further, in assay [4], the concentration for 50% growth inhibition (GI50) stood at 18 µM, the LC50 (concentration killing 50% of cells) is above 100 µM and net growth stopped (TGI) at 83 µM. For the same molecule, the inhibition in vivo at 200 µmol/kg in assay [5] came out at 19.7%.
Regarding `Nc1ccccc1NC(=O)c1ccc(NCC(=O)Nc2cccc([N+](=O)[O-])c2)cc1`, in assay [1], the IC50 was found to be 1.4 µM. Besides, the inhibition in vivo at 200 µmol/kg in assay [2] was determined as 67.6%. Further, in assay [3], the GI50 stood at 1.1 µM, total growth inhibition (TGI) required 9 µM and the CC50 is above 100 µM. Moreover, in assay [4], the GI50 worked out at 13.5 µM, the LC50 (concentration killing 50% of cells) is above 100 µM and the concentration for total growth inhibition (TGI) was found to be 52 µM. The inhibition in vivo at 200 µmol/kg in assay [5] is 40.4%.
Molecule `Nc1ccccc1NC(=O)c1ccc(NCC(=O)Nc2ccc([N+](=O)[O-])cc2)cc1` returned an IC50 in assay [1] of 0.7 µM. For the same molecule, the inhibition in vivo at 200 µmol/kg in assay [2] came to 83.3%. Also, in assay [3], the 50% growth inhibitory concentration (GI50) was 0.6 µM, the TGI was 6.5 µM and the CC50 was above 100 µM. In addition, in assay [4], the GI50 came to 8.2 µM, the LC50 (concentration killing 50% of cells) was above 100 µM and total growth inhibition (TGI) required 42.5 µM. For the same molecule, the inhibition in vivo at 200 µmol/kg in assay [5] is 77.5%.
In assay [1], `COc1ccc(NC(=O)CNc2ccc(C(=O)Nc3ccccc3N)cc2)cc1` returned an IC50 of 3.1 µM. Further, in assay [2], the inhibition in vivo at 200 µmol/kg is 66.6%. In addition, in assay [3], the GI50 was found to be 7.5 µM, the TGI stood at 38 µM and the CC50 was above 100 µM. In assay [4], this molecule returned a 50% growth inhibitory concentration (GI50) of 25.5 µM, an LC50 (concentration killing 50% of cells) above 100 µM and a TGI above 100 µM. For the same molecule, the inhibition in vivo at 200 µmol/kg in assay [5] turned out to be 62.3%.
The molecule `Cc1ccc(NC(=O)CNc2ccc(C(=O)Nc3ccccc3N)cc2)cc1` registered an IC50 in assay [1] of 4.5 µM. Further, in assay [2], the inhibition in vivo at 200 µmol/kg came to 43.3%. Also, in assay [3], it took 12.6 µM to inhibit growth by half (GI50), the TGI is above 100 µM and the CC50 is above 100 µM. In assay [4], this molecule came in with a GI50 of 84 µM, an LC50 (concentration killing 50% of cells) above 100 µM and a TGI above 100 µM. Further, in assay [5], the inhibition in vivo at 200 µmol/kg is 25.2%.
Take `Nc1ccccc1NC(=O)c1ccc(NCC(=O)Nc2cc(Cl)ccc2Cl)cc1`: the IC50 in assay [1] is 8.6 µM. Besides, in assay [2], the inhibition in vivo at 200 µmol/kg was determined as 58.3%. In assay [3], growth was halved (GI50) at 7.9 µM, the TGI turned out to be 66 µM and the CC50 was above 100 µM. Also, in assay [4], it took 38.6 µM to inhibit growth by half (GI50), the LC50 (concentration killing 50% of cells) was above 100 µM and the TGI is above 100 µM. For the same molecule, the inhibition in vivo at 200 µmol/kg in assay [5] is 56.2%.
Consider `Nc1ccccc1NC(=O)c1ccc(CNC(=O)OCc2cccnc2)cc1` [ENTINOSTAT], for which, in assay [6], the IC50 was above 100 µM. Also, in assay [3], the GI50 stood at 0.6 µM, the TGI was above 100 µM and the CC50 was above 100 µM. In assay [4], this molecule gave a GI50 of 6.5 µM and a TGI of 40 µM.
Consider `CO[C@@]12[C@H](COC(N)=O)C3=C(C(=O)C(C)=C(N)C3=O)N1C[C@@H]1N[C@@H]12` [MITOMYCIN], for which the inhibition in vivo at 1 mg/kg in assay [7] and in assay [8] was 100% in each case.
